Nine compounds from ChEMBL document CHEMBL4680083, “Identification of Tricyclic Agonists of Sphingosine-1-phosphate Receptor 1 (S1P) Employing Ligand-Based Drug Design” (J Med Chem, 2016) can be followed below.

In data set [1] the test system is Rattus norvegicus. As to the kind of experiment: Reduction in circulating lymphocytes count in Lewis rat blood at 1 mg/kg, po measured at 4 hrs by hematology analyzer based analysis. Also noted: scale not given: the % may be the effect or the level left. The class given is functional. Put shortly: (§1)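 Lewis rats were given an oral dose as a solution or suspension in PEG300, with controls receiving vehicle only. Blood was taken by retro-orbital bleeding under isoflurane at 4 and 24 h. Lymphocytes were counted on a hematology analyzer. Reduction is relative to the vehicle group, averaged over the animals in each group (n = 3−4).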

Data set [2] has as its target Sphingosine 1-phosphate receptor 1 (Homo sapiens, UniProt P21453). Description: Agonist activity at human S1P1 expressed in CHO cell membranes assessed as stimulation of [35S]-GTPgamma-S binding measured after 45 mins by liquid scintillation counting method. Also noted: species or system Cell membrane. The gist of the method: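 S1P1/CHO cell membranes at 3 μg protein/well with 3-fold compound dilutions. [35S]GTPγS 0.2 nM final, 45 min at room temperature. Filter-plate capture, water washes, scintillation counting. EC50 taken at 50% of each compound's own Ymax.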
A general note: GTPγS is a poorly hydrolysed GTP analogue; its binding reports G protein activation.

A short description of data set [3]: Ratio of plasma concentration in Lewis rat at 1 mg/kg, po measured at 4 hrs to plasma concentration in Lewis rat at 1 mg/kg, po measured at 24 hrs. The class given is ADME, organism-based. The note with it: in vivo.
The target in data set [4] is Sphingosine 1-phosphate receptor 3 (Homo sapiens, UniProt Q99500). Description: Agonist activity at human S1P3 expressed in CHO cell membranes assessed as stimulation of [35S]-GTPgamma-S binding measured after 45 mins by liquid scintillation counting method. Details: species or system Cell membrane.
Data set [5] can be described thus: Plasma concentration in Lewis rat at 1 mg/kg, po measured at 24 hrs. The conditions noted are these: Lewis, plasma. It counts as ADME, organism-based. Put shortly:
(§2)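 Lewis rats received a single oral 1.0 mg/kg dose as solution or suspension in PEG300. Blood was drawn retro-orbitally under isoflurane at 4 h and 24 h, within the blood lymphocyte reduction study. n = 3−4 per group, group mean reported.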

Data set [6] is described as follows: Selectivity index, ratio of EC50 for agonist activity at human S1P3 expressed in CHO cell membranes to EC50 for agonist activity at human S1P1 expressed in CHO cell membranes. It counts as cell-based.
Data set [7] is described as follows: Plasma concentration in Lewis rat at 1 mg/kg, po measured at 4 hr. The note with it: Lewis, plasma. The class given is ADME, organism-based. Put shortly: as §2
Data set [8] relates to Rattus norvegicus. As to the kind of experiment: Reduction in circulating lymphocytes count in Lewis rat blood at 1 mg/kg, po measured at 24 hrs by hematology analyzer based analysis. It counts as functional. Details: scale not given: the % may be the effect or the level left. Put shortly: as §1

SMILES strings stand for the structures.

Chain of Sphingosine 1-phosphate receptor 3 (Q99500 whole entry): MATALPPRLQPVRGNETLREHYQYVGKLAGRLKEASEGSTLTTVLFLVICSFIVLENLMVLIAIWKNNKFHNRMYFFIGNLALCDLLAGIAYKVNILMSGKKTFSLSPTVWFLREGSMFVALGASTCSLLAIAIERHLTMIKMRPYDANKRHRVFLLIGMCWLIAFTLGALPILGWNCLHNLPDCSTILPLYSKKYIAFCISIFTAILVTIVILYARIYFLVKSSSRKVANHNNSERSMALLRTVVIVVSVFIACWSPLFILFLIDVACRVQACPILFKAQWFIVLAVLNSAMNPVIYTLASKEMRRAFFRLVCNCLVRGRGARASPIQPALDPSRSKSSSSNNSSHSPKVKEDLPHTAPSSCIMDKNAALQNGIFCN
Chain of Sphingosine 1-phosphate receptor 1 (P21453 whole entry): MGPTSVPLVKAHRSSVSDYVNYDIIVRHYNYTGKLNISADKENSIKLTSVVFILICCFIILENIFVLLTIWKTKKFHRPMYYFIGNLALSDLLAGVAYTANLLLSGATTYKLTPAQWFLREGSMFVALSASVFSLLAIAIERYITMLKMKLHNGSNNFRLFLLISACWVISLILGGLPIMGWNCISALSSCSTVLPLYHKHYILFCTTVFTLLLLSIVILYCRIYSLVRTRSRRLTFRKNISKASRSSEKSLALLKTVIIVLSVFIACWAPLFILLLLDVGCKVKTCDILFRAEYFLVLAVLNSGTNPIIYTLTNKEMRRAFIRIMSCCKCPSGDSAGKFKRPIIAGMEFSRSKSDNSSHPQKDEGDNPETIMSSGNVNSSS

As for `CC(C)Cc1ccc(-c2onc3c2CCc2cc(CN4CC(C(=O)O)C4)ccc2-3)cc1C(F)(F)F`, the results for the Activity in the data set on Rattus norvegicus [1] and in the data set on Rattus norvegicus [8] were 74% and 76%, respectively. Also, the EC50 in data set [2] turned out to be 1.3 nM; in data set [4] it was 2800 nM. In data set [3], the Ratio is 2. Moreover, the concentration at 24 h in data set [5] was 50 nM. Further, the Ratio EC50 in data set [6] is 2200. The compound also gave a concentration at 4 h in data set [7] of 110 nM.

In the case of `O=C(O)C1CN(Cc2ccc3c(c2)CCc2c-3noc2-c2noc(-c3ccccc3)c2C(F)(F)F)C1`, the Activity in the data set on Rattus norvegicus [1] is recorded as 83%; with Rattus norvegicus [8] it was 87%. Further, the EC50 in data set [2] was found to be 0.48 nM; in data set [4] it was 1900 nM. The Ratio in data set [3] came out at 4. In data set [5], this compound had a concentration at 24 h of 43 nM. For the same compound, the Ratio EC50 in data set [6] amounted to 4000. Also, in data set [7], the concentration at 4 h was 160 nM.

Regarding `O=C(O)C1CN(Cc2ccc3c(c2)OCc2c-3noc2-c2noc(-c3ccccc3)c2C(F)(F)F)C1`, the Activity in the data set with Rattus norvegicus [1] worked out at 87%; in the data set on Rattus norvegicus [8], 93%. The half-maximal effective concentration (EC50) in data set [2] came out at 0.27 nM; in data set [4], 1200 nM. The Ratio in data set [3] is on record as 5. Besides, the concentration at 24 h in data set [5] turned out to be 46 nM. For the same compound, the Ratio EC50 in data set [6] is 4400. In data set [7], this compound returned a concentration at 4 h of 230 nM.

As for `O=C(O)C1CN(Cc2cc3c(cc2F)-c2noc(-c4noc(-c5ccccc5)c4C(F)(F)F)c2CC3)C1`, the Activity in the data set with Rattus norvegicus [1] came out at 74%; in the data set on Rattus norvegicus [8] it was 79%. The EC50 in data set [2] is 1.6 nM; in data set [4] it was 15000 nM. Also, the Ratio in data set [3] was determined as 7. In data set [5], this compound gave a concentration at 24 h of 46 nM. Moreover, the Ratio EC50 in data set [6] turned out to be 9400. This compound also had a concentration at 4 h in data set [7] of 320 nM.

Turning to `O=C(O)C1CN(Cc2ccc3c(c2)CCc2c(-c4onc(-c5ccccc5)c4C(F)(F)F)noc2-3)C1`, the Activity amounted to 66% in the data set on Rattus norvegicus [1] and 79% in the data set with Rattus norvegicus [8]. Moreover, the EC50 in data set [2] is 1.3 nM; in data set [4], 4400 nM. The Ratio in data set [3] was found to be 4. Moreover, the concentration at 24 h in data set [5] was 8 nM. Further, the Ratio EC50 in data set [6] was determined as 3400. The concentration at 4 h in data set [7] was determined as 34 nM.

`CC(C)Oc1ccc(-c2onc3c2CCc2cc(CN4CC(C(=O)O)C4)ccc2-3)cc1C(F)(F)F`: the values for the Activity in the data set with Rattus norvegicus [1] and with Rattus norvegicus [8] were 57% and 21%, respectively. Besides, the results for the EC50 in data set [2] and in data set [4] were 1.5 nM and 26000 nM, respectively. Besides, the Ratio in data set [3] was 6. The compound further showed a concentration at 24 h in data set [5] of 5 nM. Besides, the Ratio EC50 in data set [6] worked out at 17000. Also, the concentration at 4 h in data set [7] is 28 nM.

Regarding `CC1(c2onc(-c3onc4c3CCc3cc(CN5CC(C(=O)O)C5)ccc3-4)c2C(F)(F)F)CC1`, the Activity is on record as 85% in the data set with Rattus norvegicus [1] and 34% with Rattus norvegicus [8]. For the same compound, the results for the EC50 in data set [2] and in data set [4] were 1.3 nM and 1300 nM, respectively. Further, the Ratio in data set [3] was 48. Also, the concentration at 24 h in data set [5] amounted to 4 nM. Besides, the Ratio EC50 in data set [6] was 1000. This compound gave a concentration at 4 h in data set [7] of 190 nM.

For the compound `O=C(O)C1CN(Cc2ccc3c(c2)CCc2c-3noc2-c2onc(-c3ccccn3)c2C(F)(F)F)C1`, the Activity with Rattus norvegicus [1] was 82%; in the data set on Rattus norvegicus [8] it was 69%. Further, the EC50 in data set [2] turned out to be 1 nM; in data set [4], 1300 nM. Also, in data set [3], the Ratio turned out to be 120. Besides, the concentration at 24 h in data set [5] worked out at 1 nM. Also, the Ratio EC50 in data set [6] is 1300. The compound further gave a concentration at 4 h in data set [7] of 120 nM.

`CC(C)Cc1onc(-c2onc3c2CCc2cc(CN4CC(C(=O)O)C4)ccc2-3)c1C(F)(F)F`: the results for the Activity in the data set with Rattus norvegicus [1] and in the data set on Rattus norvegicus [8] were 86% and 80%, respectively. Further, the EC50 in data set [2] is 1.5 nM; in data set [4], greater than 3100 nM. Besides, in data set [3], the Ratio stood at 9. The same compound returned a concentration at 24 h in data set [5] of 61 nM. In addition, the Ratio EC50 in data set [6] was greater than 2100. This compound also gave a concentration at 4 h in data set [7] of 520 nM.

One may read the EC50 as the concentration needed to bring the measured effect to its halfway point.
